How the values were obtained:
[1] = melting temperature; fluorescence melt of hairpins on a sequencing array, two-state fit, raised by 9.35 °C to match UV melts; settings: sodium 0.088 M
Summary of the method: (§1)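 On a sequenced MiSeq flow cell, library hairpins with annealed Cy3 and quencher oligos were imaged for Cy3 fluorescence in 2.5 °C steps up to 60 °C, in 50 mM Na-HEPES pH 8.0, 25 mM NaCl. Normalisation used pre-quench Cy3 and control constructs. Bootstrapped two-state fits gave melting temperature and folding enthalpy, combined by inverse variance across four replicates and with fitted temperatures raised by 9.35 °C to match UV melts.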

[2] = folding enthalpy; higher = less favourable; fluorescence melt of hairpins on a sequencing array, two-state fit; settings: sodium 0.088 M
Summary of the method: as §1

Sequence	Tm [1] [°C]	folding enthalpy [2] [kcal/mol]
GCCGAGCGAAAGCTTAGC ((..(((....)))..))	39.9	-14.7
GCCGAGGGAAACCTTGGC (((.(((....))).)))	58.3	-35.4
GCCGAGGGAAACTTCGGC (((((.(....).)))))	56.8	-46.2
GCCGATGCGAAAGCAGGC (((..(((....))))))	58.5	-20.1
GCCGATGGAAACACCGGC ((((.((....)).))))	52.4	-42.9
GCCGCAGGAAACCACGGC ((((..(....)..))))	42.1	-20.4
GCCGCAGGAAACCGCGGC (((((.(....).)))))	67.8	-32.1
GCCGCCGAAAGGCAGGGC ((((((....)))..)))	66.8	-20.3
GCCGCCGAAAGGCCAGGC ((((((....)))..)))	56.1	-20.4
GCCGCCGAAAGGCCGGGC ((((((....)))..)))	60.4	-16.9
GCCGCCGAAAGGCTGGC ((((((....))).)))	69.2	-20.8
GCCGCGCGAAAGCACCGC ((.(.((....)).).))	46.5	-13.8
GCCGCGCGAAAGCCCCGC ((.(.((....)).).))	33.3	-7.57
GCCGCGCGAAAGCGTAGC ((..(((....)))..))	48.9	-13.8
GCCGCGCGAAAGCGTCGC ((..(((....)))..))	58	-10.1
GCCGCGCGAAAGCGTTGC ((..(((....)))..))	44.1	-14.6
GCCGCGCGAAAGCTCAGC ((.(.((....)).).))	35.1	-10.8
GCCGCGGGAAACCACGGC ((((.((....)).))))	63.6	-38.4
GCCGCGGGAAACCGCGAC (.(((((....))))).)	59.7	-10.8
GCCGCTGGAAACAGTGGC (((.(((....))).)))	62.9	-50.7
GCCGGACCGAAAGGTGGC (((..(((....))))))	53.4	-26.9
GCCGGATCGAAAGATGGC (((..(((....))))))	46	-17.6
GCCGGCGAAAGCCCAGGC ((((((....)))..)))	57.5	-19.4

Sequence	Tm [1] [°C]	folding enthalpy [2] [kcal/mol]
GCCGGCGAAAGCCCGGGC ((((((....)))..)))	62.1	-17.6
GCCGGCGAAAGCCGAGGC ((((((....)))..)))	63.1	-13.4
GCCGGCGAAAGCCGCGGC ((((((....)))..)))	65.3	-11.9
GCCGGCGAAAGCCGTGGC ((((((....)))..)))	58.4	-13.1
GCCGGGCGAAAGCCGCGC ((..(((....)))..))	60.1	-15.2
GCCGGGCGAAAGCCTTGC ((..(((....)))..))	40.2	-12.4
GCCGGGCGAAAGCGAGGC (((..((....))..)))	66.1	-43.3
GCCGGGCGAAAGCGCAGC ((.(.((....)).).))	43.3	-13.2
GCCGGGCGAAAGCGCCGC ((.(.((....)).).))	48.7	-11.5
GCCGGGCGAAAGCTGGGC (((..((....))..)))	61.2	-26.3
GCCGGTCGAAAGACGGGC (((.(((....))).)))	63.9	-39.9
GCCGTAACGAAAGTTGGC (((..(((....))))))	49.4	-20.9
GCCGTACGAAAGTAGGC (((.(((....))))))	67.4	-33.6
GCCGTAGGAAACTACGAC (.(((((....))))).)	40.8	-18.5
GCCGTAGGAAACTGTGGC (((..((....))..)))	43.3	-11.4
GCCGTCACGAAAGTGGGC (((..(((....))))))	48.5	-19.5
GCCGTCGAAAGACAGGGC ((((((....)))..)))	54.4	-38.8
GCCGTCGAAAGACCAGGC ((((((....)))..)))	48.9	-17.5
GCCGTGCGAAAGCACAGC ((.((((....)))).))	61.2	-14
GCCGTGCGAAAGCAGCGC ((..(((....)))..))	55.9	-13.9
GCCGTGCGAAAGCAGTGC ((..(((....)))..))	44.7	-12.4
GCCGTGCGAAAGCCTGGC (((..((....))..)))	56.2	-20.4
GCCGTGCGAAAGCGCTGC ((.(.((....)).).))	49	-19.6

Sequence	Tm [1] [°C]	folding enthalpy [2] [kcal/mol]
GCCGTGCGAAAGCTAGGC (((..((....))..)))	66.9	-32
GCCGTGCGAAAGCTTGGC (((..((....))..)))	59.6	-28.5
GCCGTTACGAAAGTAGGC (((..(((....))))))	54.8	-33.1
GCCGTTCGAAAGAAGGGC (((.(((....))).)))	60.2	-44
GCCGTTGGAAACAGTGGC (((..((....))..)))	43.6	-14.4
GCCTAACGAAAGTTGGC (((.(((....))))))	53.7	-31.3
GCCTAAGGAAACTTAGGC (((((((....)))))))	58.3	-40.1
GCCTACGAAAGTAAGGGC ((((((....)))..)))	46.8	-23.9
GCCTACGAAAGTAGAGGC ((((((....)))..)))	49.3	-22.7
GCCTACGAAAGTAGCGGC ((((((....)))..)))	49.6	-19.5
GCCTACGAAAGTATCGGC ((((((....)))..)))	40.6	-24.7
GCCTACGAAAGTATTGGC ((((((....)))..)))	43.4	-20.5
GCCTACGCGAAAGCGGGC (((..(((....))))))	62.1	-14.8
GCCTACGGAAACACAGGC ((((..(....)..))))	34.6	-23.3
GCCTACGGAAACATAGGC (((((.(....).)))))	40.3	-28.9
GCCTAGCCGAAAGGCGGC (((..(((....))))))	59.7	-14.1
GCCTAGCGAAAGCACGGC (((..((....))..)))	54.9	-20.3
GCCTAGCGAAAGCAGGGC (((..((....))..)))	62.4	-24
GCCTAGCGAAAGCATGGC (((..((....))..)))	61.2	-30.7
GCCTAGCGAAAGCCAGGC ((((.((....)).))))	62.2	-29.4
GCCTAGCGAAAGCCGGGC (((..((....))..)))	57.1	-20.1
GCCTAGCGAAAGCCTGGC (((..((....))..)))	52.1	-19.6
GCCTAGCGAAAGCGATGC ((.(.((....)).).))	44.1	-13.4

Sequence	Tm [1] [°C]	folding enthalpy [2] [kcal/mol]
GCCTAGCGAAAGCTCCGC ((..(((....)))..))	25.9	-9.3
GCCTAGCGAAAGCTTAGC ((..(((....)))..))	36.8	-12.6
GCCTAGCGAAAGCTTCGC ((..(((....)))..))	44.6	-7.98
GCCTAGGGAAACCTAGGC (((((((....)))))))	67.5	-36.9
GCCTATGGAAACATAGAC (.(((((....))))).)	32.6	-17.4
GCCTATGGAAACGTAGGC (((((.(....).)))))	51.1	-39.8
GCCTATTCGAAAGAAGGC (((..(((....))))))	38.2	-20.6
GCCTCAGGAAACTGAAGC ((.((((....)))).))	36.3	-24.9
GCCTCAGGAAACTGAGAC (.(((((....))))).)	38.4	-20.8
GCCTCAGGAAACTGGGGC (((.(((....))).)))	56	-41.9
GCCTCCGAAAGGAATGGC ((((((....)))..)))	49.9	-23
GCCTCCGAAAGGAGTGGC ((((((....)))..)))	50.3	-17.1
GCCTCCGAAAGGATGGC ((((((....))).)))	57	-36.6
GCCTCGCGAAAGCATGGC (((..((....))..)))	53.3	-18.4
GCCTCGCGAAAGCCACGC ((.(.((....)).).))	20.5	-6.05
GCCTCGCGAAAGCGACGC ((.((((....)))).))	52.6	-16.5
GCCTCGCGAAAGCGATGC ((.((((....)))).))	58.2	-16.7
GCCTCGCGAAAGCTAAGC ((.(.((....)).).))	25.6	-6.03
GCCTCGCGAAAGCTACGC ((.(.((....)).).))	20	-5.87
GCCTCGCGAAAGCTTGGC (((..((....))..)))	51.4	-25.5
GCCTCGGGAAACCGGGGC (((.(((....))).)))	66.3	-36.4

Reference: the array DNA melting data of Ke et al. (doi:10.1101/2024.01.08.574731)
